The source of these data is publication PMC8897208 (Acta Pharmaceutica Sinica. B, 2021).

Test [1] deals with T1, SIRT6 (Homo sapiens, UniProt Q8N6T7). Kind of test: In vitro nucleosome deacetylation assay. It counts as biochemical. Conditions: Western blot. In short, it runs like this: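 Nucleosomes were isolated from HeLa cells and deacetylated in vitro by SIRT6 in the presence of NAD+. H3K9Ac and H3K18Ac were detected by Western blot.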
A general note: Immunoblotting shows a protein as a band on a membrane.

The test system of test [2] is SIRT6 mutants (Y5A, T57A, P62A, D63A, P67A, H68A, V70A, P80A, K81A, Y257A). Nature of the test: FDL assay on SIRT6 Pocket Z mutants. Format: biochemical, human. In short, it runs like this: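 SIRT6 point mutants were made by site-directed mutagenesis. Each plasmid was expressed separately in E. coli BL21 (LB, 100 μg/mL ampicillin, 37 °C), induced with 0.5 mmol/L IPTG at OD600 0.8 for 18 h at 16 °C, and purified as for wild type.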

The test system of test [3] is BXPC-3 cells. Nature of the test: Migration assay by wound healing. Format: cell-based. Conditions: for relative migration rate (wound healing): control ~0.60.
Test [4] has as its system BXPC-3 cells. Nature of the test: Migration assay with xCELLigence RTCA-DP. Format: cell-based. Particulars: 5, 10, 20 μmol/L, effect even at 5 μmol/L.
A further test deals with T2, HDAC8 (Homo sapiens, UniProt Q9BY41).
T2 sequence (Q9BY41 1-377): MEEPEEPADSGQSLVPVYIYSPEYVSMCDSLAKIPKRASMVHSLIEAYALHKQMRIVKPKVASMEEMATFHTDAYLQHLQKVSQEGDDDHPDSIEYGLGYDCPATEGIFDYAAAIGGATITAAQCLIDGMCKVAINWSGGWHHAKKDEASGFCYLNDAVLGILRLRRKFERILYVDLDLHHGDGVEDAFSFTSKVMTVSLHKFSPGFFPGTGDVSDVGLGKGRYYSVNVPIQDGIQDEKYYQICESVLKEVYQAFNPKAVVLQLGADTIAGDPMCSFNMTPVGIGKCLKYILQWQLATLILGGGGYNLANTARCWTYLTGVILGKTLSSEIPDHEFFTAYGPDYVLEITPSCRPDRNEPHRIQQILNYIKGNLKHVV
Kind of test: HDACs selectivity assay. Format: biochemical. An outline of the steps:
(§1)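 Enzyme selectivity panel was run by an outside contract lab to its standard assay protocols. IC50 values came from dose–response fitting of the data points. Each experiment was done independently at least three times.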

A further test has as its target HDAC4 (Homo sapiens, UniProt P56524). Kind of test: HDACs selectivity assay. It counts as biochemical. In short, it runs like this: as §1
Test [5] has as its target T1, SIRT6. Kind of test: Enzymatic kinetic assays by HPLC. It counts as biochemical. Particulars: for kcat (Ac-RHKK-Ac-AMC): varied Ac-RHKK-Ac-AMC, HPLC.
In the next test the target is HDAC9 (Homo sapiens, UniProt Q9UKV0). Kind of test: HDACs selectivity assay. It counts as biochemical. An outline of the steps:
as §1

The test system of test [6] is BXPC-3 cells. Nature of the test: Proliferation assay. Format: cell-based. Particulars: BXPC-3, up to 20 μmol/L, 48 h, CCK-8.
Another test addresses T3, SIRT5 (residues 34–302) (Homo sapiens, UniProt Q9NXA8).
T3 sequence (Q9NXA8 34-302): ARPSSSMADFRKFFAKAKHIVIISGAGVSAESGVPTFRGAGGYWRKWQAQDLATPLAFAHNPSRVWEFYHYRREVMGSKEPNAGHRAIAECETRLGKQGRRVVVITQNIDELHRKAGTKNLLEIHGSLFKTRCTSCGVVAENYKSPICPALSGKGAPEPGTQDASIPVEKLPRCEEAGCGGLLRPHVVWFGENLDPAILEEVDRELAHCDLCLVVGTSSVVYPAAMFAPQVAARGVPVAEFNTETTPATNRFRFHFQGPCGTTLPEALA
Nature of the test: Selectivity FDL deacetylation assay. Format: biochemical.

Test [7] deals with MiaPaCa-2 cells. Nature of the test: Migration assay with xCELLigence RTCA-DP. It counts as cell-based. Conditions: effect even at 5 μmol/L.
The target of a further test is HDAC3 (Homo sapiens, UniProt O15379). Kind of test: HDACs selectivity assay. It counts as biochemical. In short, it runs like this: as §1
Another test addresses T4, HDAC10 (Homo sapiens, UniProt Q969S8).
T4 sequence (Q969S8 1-669): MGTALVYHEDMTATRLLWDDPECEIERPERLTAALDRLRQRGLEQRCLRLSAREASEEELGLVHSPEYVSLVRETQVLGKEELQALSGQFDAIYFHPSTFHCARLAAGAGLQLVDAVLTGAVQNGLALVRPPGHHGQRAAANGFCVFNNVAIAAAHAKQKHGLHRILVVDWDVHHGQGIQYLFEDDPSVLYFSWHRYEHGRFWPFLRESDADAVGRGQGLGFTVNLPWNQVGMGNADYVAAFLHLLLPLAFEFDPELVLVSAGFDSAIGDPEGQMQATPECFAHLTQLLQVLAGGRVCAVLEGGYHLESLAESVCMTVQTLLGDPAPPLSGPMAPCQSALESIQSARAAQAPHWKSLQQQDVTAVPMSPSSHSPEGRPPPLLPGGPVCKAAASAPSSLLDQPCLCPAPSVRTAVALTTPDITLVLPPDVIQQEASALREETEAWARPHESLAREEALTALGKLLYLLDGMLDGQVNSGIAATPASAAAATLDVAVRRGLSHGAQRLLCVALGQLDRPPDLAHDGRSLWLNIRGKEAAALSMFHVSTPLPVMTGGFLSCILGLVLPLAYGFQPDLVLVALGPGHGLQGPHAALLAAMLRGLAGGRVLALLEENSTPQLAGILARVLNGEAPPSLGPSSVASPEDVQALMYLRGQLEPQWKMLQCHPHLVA
Nature of the test: HDACs selectivity assay. It counts as biochemical. In short, it runs like this: as §1

The subject of test [8] is BXPC-3 cells. Kind of test: Q-PCR for SIRT6, IL6, IL8 and TNF-α mRNA. It counts as cell-based. Particulars: BXPC-3, 10, 20, 40 μmol/L, 24 h, qPCR. Background: Real-time PCR tracks product formation cycle by cycle.
The test system of test [9] is MiaPaCa-2 cells. Kind of test: Proliferation assay. It counts as cell-based. Particulars: MiaPaCa-2, up to 20 μmol/L, 48 h, CCK-8.
A further test deals with HDAC1 (Homo sapiens, UniProt Q13547). Nature of the test: HDACs selectivity assay. Format: biochemical. In short, it runs like this:
as §1

T1 sequence (Q8N6T7 whole entry): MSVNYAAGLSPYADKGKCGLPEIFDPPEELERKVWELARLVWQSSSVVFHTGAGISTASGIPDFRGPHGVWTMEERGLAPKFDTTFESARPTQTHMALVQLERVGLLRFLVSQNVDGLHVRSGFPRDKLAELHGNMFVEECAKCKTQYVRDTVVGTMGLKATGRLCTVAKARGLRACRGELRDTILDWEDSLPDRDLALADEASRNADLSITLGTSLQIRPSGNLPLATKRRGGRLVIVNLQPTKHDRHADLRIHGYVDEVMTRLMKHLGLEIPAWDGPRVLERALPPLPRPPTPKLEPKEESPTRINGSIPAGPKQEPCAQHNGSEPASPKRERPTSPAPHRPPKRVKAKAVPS
HDAC3, sequence (O15379 whole entry): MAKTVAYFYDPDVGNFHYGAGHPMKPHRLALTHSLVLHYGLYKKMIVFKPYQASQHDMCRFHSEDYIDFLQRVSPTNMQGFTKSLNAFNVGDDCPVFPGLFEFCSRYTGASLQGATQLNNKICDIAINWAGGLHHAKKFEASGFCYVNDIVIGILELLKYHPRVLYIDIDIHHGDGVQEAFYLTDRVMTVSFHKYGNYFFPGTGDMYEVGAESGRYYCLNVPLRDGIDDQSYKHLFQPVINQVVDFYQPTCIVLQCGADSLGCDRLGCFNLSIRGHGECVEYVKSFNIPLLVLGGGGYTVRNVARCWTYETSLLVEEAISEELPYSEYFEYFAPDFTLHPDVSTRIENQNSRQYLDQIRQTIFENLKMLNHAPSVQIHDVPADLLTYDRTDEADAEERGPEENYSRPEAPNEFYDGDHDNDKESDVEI
HDAC3, sequence (Q9Y618 395-489 partner limits assumed): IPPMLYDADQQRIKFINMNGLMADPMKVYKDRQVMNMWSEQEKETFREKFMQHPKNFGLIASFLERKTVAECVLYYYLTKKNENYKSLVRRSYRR
HDAC9, sequence (Q9UKV0 whole entry): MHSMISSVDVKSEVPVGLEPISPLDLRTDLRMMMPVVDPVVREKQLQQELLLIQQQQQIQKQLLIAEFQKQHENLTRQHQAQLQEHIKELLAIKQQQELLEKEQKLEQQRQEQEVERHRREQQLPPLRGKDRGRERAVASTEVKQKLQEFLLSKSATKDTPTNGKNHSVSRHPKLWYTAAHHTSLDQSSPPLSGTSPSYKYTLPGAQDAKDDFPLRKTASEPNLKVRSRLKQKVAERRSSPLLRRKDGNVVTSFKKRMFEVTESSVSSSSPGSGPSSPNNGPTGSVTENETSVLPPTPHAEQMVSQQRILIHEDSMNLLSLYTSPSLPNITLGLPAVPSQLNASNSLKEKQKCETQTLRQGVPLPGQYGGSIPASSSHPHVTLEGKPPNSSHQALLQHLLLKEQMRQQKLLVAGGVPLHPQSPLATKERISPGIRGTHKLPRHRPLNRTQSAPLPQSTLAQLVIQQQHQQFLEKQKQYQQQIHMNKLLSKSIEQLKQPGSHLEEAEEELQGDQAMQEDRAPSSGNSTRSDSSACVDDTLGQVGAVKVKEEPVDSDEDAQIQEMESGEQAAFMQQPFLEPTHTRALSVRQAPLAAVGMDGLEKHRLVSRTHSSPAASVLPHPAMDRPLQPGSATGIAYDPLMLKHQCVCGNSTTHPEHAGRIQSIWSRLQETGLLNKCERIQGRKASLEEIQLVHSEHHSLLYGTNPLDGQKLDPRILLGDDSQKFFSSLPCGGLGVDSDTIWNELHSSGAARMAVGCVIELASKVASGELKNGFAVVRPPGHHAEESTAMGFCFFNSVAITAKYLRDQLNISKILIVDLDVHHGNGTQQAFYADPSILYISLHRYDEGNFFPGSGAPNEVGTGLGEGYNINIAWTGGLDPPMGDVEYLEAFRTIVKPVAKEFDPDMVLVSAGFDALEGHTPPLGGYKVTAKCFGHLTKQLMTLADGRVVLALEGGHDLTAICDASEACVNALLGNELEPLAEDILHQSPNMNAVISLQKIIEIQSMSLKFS
HDAC4, sequence (P56524 whole entry): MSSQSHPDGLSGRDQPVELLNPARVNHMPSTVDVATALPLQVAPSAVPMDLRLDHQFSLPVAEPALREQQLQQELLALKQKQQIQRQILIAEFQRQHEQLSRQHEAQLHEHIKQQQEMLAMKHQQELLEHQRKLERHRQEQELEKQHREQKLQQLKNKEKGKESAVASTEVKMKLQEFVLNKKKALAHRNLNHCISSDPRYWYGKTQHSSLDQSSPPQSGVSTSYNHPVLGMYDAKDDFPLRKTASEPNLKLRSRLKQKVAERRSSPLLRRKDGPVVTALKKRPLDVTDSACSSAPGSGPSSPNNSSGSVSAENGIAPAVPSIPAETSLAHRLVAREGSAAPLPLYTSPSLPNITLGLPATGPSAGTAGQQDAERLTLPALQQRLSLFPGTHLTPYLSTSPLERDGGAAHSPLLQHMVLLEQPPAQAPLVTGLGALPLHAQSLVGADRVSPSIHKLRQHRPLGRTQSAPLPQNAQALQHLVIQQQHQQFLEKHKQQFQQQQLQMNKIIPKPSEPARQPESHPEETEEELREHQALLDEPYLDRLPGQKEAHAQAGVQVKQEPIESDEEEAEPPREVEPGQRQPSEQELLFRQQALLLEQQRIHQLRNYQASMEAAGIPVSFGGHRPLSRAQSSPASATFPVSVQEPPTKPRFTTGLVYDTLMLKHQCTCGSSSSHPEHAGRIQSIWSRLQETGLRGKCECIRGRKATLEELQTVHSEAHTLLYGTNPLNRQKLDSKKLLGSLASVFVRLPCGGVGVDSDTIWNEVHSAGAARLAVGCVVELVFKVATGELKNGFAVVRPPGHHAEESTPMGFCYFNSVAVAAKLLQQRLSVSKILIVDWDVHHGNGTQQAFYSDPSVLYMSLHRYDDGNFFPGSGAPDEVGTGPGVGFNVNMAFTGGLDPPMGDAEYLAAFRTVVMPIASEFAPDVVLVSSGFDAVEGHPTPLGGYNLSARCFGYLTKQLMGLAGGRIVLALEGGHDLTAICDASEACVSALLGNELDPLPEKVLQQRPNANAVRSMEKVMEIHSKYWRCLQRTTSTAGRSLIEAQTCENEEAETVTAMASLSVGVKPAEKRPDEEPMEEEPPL
HDAC1, sequence (Q13547 whole entry): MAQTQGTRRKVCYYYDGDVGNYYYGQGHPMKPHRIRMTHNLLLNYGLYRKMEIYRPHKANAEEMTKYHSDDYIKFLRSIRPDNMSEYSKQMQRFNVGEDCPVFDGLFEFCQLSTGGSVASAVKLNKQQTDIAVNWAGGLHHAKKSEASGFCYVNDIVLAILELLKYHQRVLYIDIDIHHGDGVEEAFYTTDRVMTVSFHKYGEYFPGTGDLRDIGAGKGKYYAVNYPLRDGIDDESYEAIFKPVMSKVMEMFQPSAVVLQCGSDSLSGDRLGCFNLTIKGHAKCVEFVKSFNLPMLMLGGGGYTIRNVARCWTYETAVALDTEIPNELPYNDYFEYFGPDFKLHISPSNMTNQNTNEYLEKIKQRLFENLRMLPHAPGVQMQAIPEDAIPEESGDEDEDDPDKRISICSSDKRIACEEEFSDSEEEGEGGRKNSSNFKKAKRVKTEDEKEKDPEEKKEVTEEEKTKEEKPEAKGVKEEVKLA

`Nc1nonc1-n1cc(C(=O)N/N=C/c2cc(Cl)cc(C(F)(F)F)c2)nn1` [JYQ-42]: the “inhibition of SIRT6 deacetylase activity on nucleosomes” value is given as “inhibit the deacetylase activity of SIRT6 significantly” on SIRT6 [1] (0.5 μmol/L) and “completely/totally inhibited” against SIRT6 [1] (1 μmol/L). Besides, the “IC50 values on SIRT6 mutants” value in test [2] (Y5A, T57A, P62A, D63A, P67A, H68A, V70A, P80A, K81A, Y257A versus wild type) is recorded as “increased”. Besides, the “inhibition of SIRT6 deacetylation, T57A and H68A mutants” value in [2] (mutations T57A and H68A) is given as “completely disrupted JYQ-42 inhibition”. Besides, the “relative migration rate (wound healing)” value is ~ 0.3 in the test with BXPC-3 cells [3] (BXPC-3, 10 μmol/L JYQ-42, 24 h); ~ 0.24 in the test on BXPC-3 cells [3] (BXPC-3, 20 μmol/L JYQ-42, 24 h); ~ 0.10 with BXPC-3 cells [3] (BXPC-3, 40 μmol/L JYQ-42, 24 h). Moreover, the “migration with ADPr co-treatment (wound healing)” value in the test with BXPC-3 cells [3] (BXPC-3, 40 μmol/L JYQ-42 in the presence of 0.5 mmol/L ADPr) was “no influence on the migration”. For the same compound, the “migration of pancreatic cancer cells (RTCA cell index)” value with BXPC-3 cells [4] and in the test with MiaPaCa-2 cells [7] was “dramatically attenuated” throughout. Besides, the IC50 on HDAC8, on HDAC4, on HDAC9, on SIRT5 (residues 34–302), against HDAC3 and against HDAC10 was greater than 100 µM in each case. Moreover, the IC50 (in general, the concentration that gives 50% inhibition) on HDAC1 is greater than 100 µM. Moreover, the inhibition mode entry at SIRT6 [5] (Lineweaver–Burk analysis towards NAD^+ and Ac-RHKK-Ac-AMC) is listed as “non-competitive inhibitor”. The “kcat (Ac-RHKK-Ac-AMC)” value on SIRT6 [5] (SIRT6 with 1 μmol/L JYQ-42) is listed as 33.65 × 10^−4 S^−1; on SIRT6 [5] (SIRT6 with 3 μmol/L JYQ-42), 22.12 × 10^−4 S^−1; on SIRT6 [5] (SIRT6 with 10 μmol/L JYQ-42), 13.86 × 10^−4 S^−1. Moreover, the cell growth entry with BXPC-3 cells [6] and with MiaPaCa-2 cells [9] was “no significant impact on cell growth” each time. Also, the “mRNA level of SIRT6” value in the test on BXPC-3 cells [8] is reported as “not significantly changed”.
